The list is not random: actives were taken first. Their share in the collection is about 2.2%.
PfG6PD inh = PfG6PD enzyme inhibitors, primary screen, biochemical, fluorescence intensity, uHTS; glucose-6-phosphate dehydrogenase-6-phosphogluconolactonase (Plasmodium falciparum 3D7); PfGluPho enzyme, NADPH resazurin-diaphorase fluorescence; inhibition, % at 20 µM; hit rate 0.78% among 350,000; AID 504690, 2011;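 active means inhibition reaching at least a set limit at 20 µM in the primary screen, cut at about 59% in these data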
Neddyl block = inhibitors of cullin neddylation, primary screen, biochemical, TR-FRET, uHTS, NAE and Ubc12; inhibition, % at 25 µM; hit rate 0.58% among 360,000; AID 651699, 2012; in the data active means inhibition above about 36%
Target sequence (P61081 whole entry, looked up): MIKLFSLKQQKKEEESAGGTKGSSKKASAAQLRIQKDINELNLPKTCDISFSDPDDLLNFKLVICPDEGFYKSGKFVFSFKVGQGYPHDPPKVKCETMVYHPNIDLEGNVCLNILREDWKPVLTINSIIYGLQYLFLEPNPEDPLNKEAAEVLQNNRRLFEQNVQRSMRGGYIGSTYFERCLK
Target sequence (Q13564 whole entry, looked up): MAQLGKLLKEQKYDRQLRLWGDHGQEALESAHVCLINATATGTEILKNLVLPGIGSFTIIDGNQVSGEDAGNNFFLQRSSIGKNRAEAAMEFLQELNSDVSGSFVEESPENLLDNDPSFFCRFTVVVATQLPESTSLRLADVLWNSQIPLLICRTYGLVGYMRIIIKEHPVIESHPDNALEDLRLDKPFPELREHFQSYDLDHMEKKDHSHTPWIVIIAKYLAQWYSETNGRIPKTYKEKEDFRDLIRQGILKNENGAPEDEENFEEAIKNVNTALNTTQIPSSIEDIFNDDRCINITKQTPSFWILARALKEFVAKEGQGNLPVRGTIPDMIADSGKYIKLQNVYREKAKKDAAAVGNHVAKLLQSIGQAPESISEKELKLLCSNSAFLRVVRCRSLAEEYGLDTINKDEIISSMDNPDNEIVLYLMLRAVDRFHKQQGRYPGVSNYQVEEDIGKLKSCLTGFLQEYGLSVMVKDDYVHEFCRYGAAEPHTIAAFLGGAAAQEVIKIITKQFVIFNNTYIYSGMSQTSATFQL
PfM18AAP inh = PfM18AAP inhibitors, malaria aminopeptidase, primary screen, biochemical, QFRET, recombinant enzyme | hit rate 1.2% among 290,000 | inhibition, % at 7.35 µM | M18 aspartyl aminopeptidase (Plasmodium falciparum 3D7) | AID 1822, 2009 | H-Glu-NHMec fluorogenic cleavage;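 active means inhibition above the campaign mean inhibition over all tested compounds plus 3 SD, cut at about 28% in these data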
HKDC1 inhibitor = HKDC1 hexokinase inhibitors, primary screen, biochemical, fluorescence, uHTS. hit rate 0.16% among 340,000. Q2TB90. inhibition, % at 20 µM. recombinant HKDC1, G6PDH/diaphorase resazurin coupled fluorescence;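 active means inhibition above about 35% when tested at 20 µM, limit read from the data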
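Test system: recombinant HKDC1 (HK5) hexokinase enzyme, produced in-house / Doses: 20 µM test compound, 1% DMSO / Timing: 90 min, room temperature / Detection: G6PDH/diaphorase-coupled fluorescence, 1 mM NADP, 100 µM resazurin, 525/613 nm / Control set: DMSO wells with and without enzyme mix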
PfG6PD confirm = PfG6PD inhibitors, hit retest, confirmation, biochemical, fluorescence intensity, single concentration | shares compounds with PfG6PD inh | recombinant PfGluPho, NADPH-diaphorase-resazurin fluorescence | inhibition, % at 20 µM | hit rate 34% among 2,400;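 active means inhibition of at least 50% at 20 µM in any single replicate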
Neddyl inh conf = blockade of NEDD8 conjugation to cullin – biochemical, TR-FRET, single concentration, confirmation. shares compounds with Neddyl block. TR-FRET cullin neddylation biochemical assay. calls only at 25 µM. hit rate 13% among 1,800. AID 652217, 2013; in the data active means inhibition above about 40%;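 further: neddylation substrate is the cullin 1 ring ligase complex with SKP2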
Of the large screens only hits and unclear results are named; the others gave an inactive call (follow-up assays come after a bar, where shown).

Cc1ccc(/C=C/C(=O)Nc2sc(C)c(C)c2C(=O)OC(C)C)o1	PfG6PD inh 60 | PfG6PD confirm inactive
O=C1/C(=C\c2ccc(O)cc2)SC(=S)N1Cc1ccccc1	none
CCOc1ccccc1C(=O)Nc1nnc(SCC(=O)Nc2cc(C)on2)s1	none (not shown: Neddyl block)
COc1cccc(NC(=O)C2CC2(c2cccc(OC)c2)c2cccc(OC)c2)c1 (stereo not given)	PfG6PD inh 111 | PfG6PD confirm inactive
Cc1cccc(-n2ncc3c(NC4CCCCC4)ncnc32)c1	PfG6PD inh 65.6 | PfG6PD confirm inactive
N#CC1=C(N)Oc2cc(N)ccc2C1c1cccc(F)c1 (stereo not given)	none
O=C(O)/C=C\c1cc2c(cc1[N+](=O)[O-])OCO2	none
C/C(=N\NC(=O)c1ccc(CSc2cccc3cccnc23)cc1)C1CCCCC1	Neddyl block 43 | Neddyl inh conf inactive
Cc1ccc(Nc2nc(-c3ccccc3)c(CC(=O)O)s2)cc1	none
CCOC(=O)CN1NC2(CCCCCCC2)NC1=S	PfG6PD inh 66 | PfG6PD confirm inactive
Oc1ccc(N=Cc2ccc(O)c(O)c2)cc1	PfG6PD inh 67.3, PfM18AAP inh 45.6
S=c1[nH]nc(-c2cc(-c3ccccc3)n[nH]2)n1/N=C/c1ccc(Cl)c(Cl)c1	Neddyl block 83 | Neddyl inh conf inactive
CC(C)CCn1c(=O)c2ccccc2n2c(CCl)nnc12	none
ONC(=Nc1ccccc1Cl)c1ccccc1Cl	PfG6PD inh 68 | PfG6PD confirm inactive
COc1ccccc1NC(=O)c1c(NC(=O)CCC(=O)O)sc2c1CCCCC2	none
O=C1C(=O)N(c2ccccn2)C(c2cccc([N+](=O)[O-])c2)/C1=C(/O)c1ccc(Br)cc1 (stereo not given)	none
O=C(NNC(=S)Nc1ccc(Cl)cc1)c1cccs1	none
Cc1cc(SCC(=O)Nc2ccccc2)n2ncc(-c3ccccc3)c2n1	none
CN(CC(=O)Nc1ccc(Cl)c(Cl)c1)C(=O)C1CCC1	PfG6PD inh 75 (no result: PfM18AAP inh) | PfG6PD confirm inactive
O=C(Nc1ccc(SC(F)F)cc1)C12CCC(CC1)C2	PfG6PD inh 72 | PfG6PD confirm inactive
O=C(c1ccccc1Cl)N(Cc1ccc(Br)cc1)N1C(=O)CCC1=O	none
N#Cc1ccc(OCC(=O)OCC(=O)c2ccc[nH]2)cc1	none (no result: PfM18AAP inh)
COCCN(Cc1nc2ccccc2c(=O)[nH]1)C(=O)COc1c(C)cc(Cl)cc1C	PfG6PD inh 72 (no result: PfM18AAP inh) | PfG6PD confirm inactive
COc1cc(/C=N/NC(=O)c2ccc(CN3C(=O)c4cccc5cccc3c45)cc2)cc(OC)c1O	PfG6PD inh 64, Neddyl block 44 | PfG6PD confirm inactive
Cc1ccn2c(Cc3ccccc3)c(-c3ccc(F)cc3)nc2c1	PfG6PD inh 77 (no result: PfM18AAP inh, HKDC1 inhibitor) | PfG6PD confirm inactive
c1cc2c3c(cccc3c1)-c1cnccc1-2	PfG6PD inh 65, Neddyl block 56 (no result: PfM18AAP inh) | PfG6PD confirm inactive | Neddyl inh conf active
Cc1ccc(/C=C/C(=O)N2CCN(S(=O)(=O)c3cccs3)CC2)o1	PfG6PD inh 73 | PfG6PD confirm inactive
N=C1/C(=C\c2ccc(-c3cccc(Cl)c3)o2)C(=O)N=C2SC=C(c3ccccc3)N12	none
O=C(Nc1nnc(COc2ccc(Cl)cc2)s1)c1ccco1	PfG6PD inh 66 | PfG6PD confirm inactive
